Calls of active or inactive are those of the source. The calls are words filed in the database; no cut-off is given here.
Columns and labels:
MEF = experiment: Cytoprotective activity against paclitaxel-induced PARP cleavage in HSF1 deficient MEF at 3 uM pretreated for 1 hr followed by paclitaxel addition measured after 24 hrs by immunoblotting analysis; format: functional, cell-based; details: Mus musculus
Summary of the method: (§1)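 HSF1+/+ or HSF1−/− MEFs in DMEM with heat-inactivated 10% FBS, nonessential amino acids, glutamine, HEPES, 37 °C, 5% CO2. 1 h pretreatment at 3 μM, then 0.5 μM paclitaxel or 20 μM cisplatin for 24 h, or 10 Gy 137Cs γ-rays (3.81 Gy/min) for 48 h. Cleaved PARP and caspase-3 immunoblotted; bands normalized to loading control, fold-change vs negative control, ≥3 independent experiments.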

[1] = target: T1, Heat shock factor protein 1 (Homo sapiens) (UniProt Q00613); experiment: Activation of HSF1 in human NCI-H460 cells expressing pGL4-hsp70 construct assessed as upregulation of hsp70 promoter activity at 10 to 30 uM after 12 hrs by luciferase reporter gene assay; format: cell-based
T1 sequence (whole entry): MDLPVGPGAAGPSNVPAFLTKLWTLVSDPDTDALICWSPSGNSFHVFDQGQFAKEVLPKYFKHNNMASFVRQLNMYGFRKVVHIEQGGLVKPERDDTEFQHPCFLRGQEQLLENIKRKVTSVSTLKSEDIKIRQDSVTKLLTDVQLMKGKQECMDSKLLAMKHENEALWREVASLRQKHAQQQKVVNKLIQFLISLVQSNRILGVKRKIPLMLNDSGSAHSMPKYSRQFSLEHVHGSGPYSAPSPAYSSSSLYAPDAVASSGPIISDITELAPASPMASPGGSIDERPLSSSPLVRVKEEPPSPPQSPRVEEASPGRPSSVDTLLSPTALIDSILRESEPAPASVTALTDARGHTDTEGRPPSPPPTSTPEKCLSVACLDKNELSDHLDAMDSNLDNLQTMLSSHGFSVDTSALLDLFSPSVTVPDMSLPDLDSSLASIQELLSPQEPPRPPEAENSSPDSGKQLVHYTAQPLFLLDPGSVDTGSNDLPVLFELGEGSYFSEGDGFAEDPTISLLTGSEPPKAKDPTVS
Summary of the method: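 NCI-H460 cells stably carrying hsp25 or hsp70 promoter–luciferase reporters, seeded, treated after 24 h at 10 or 30 μM and harvested 12 h later. Lysate luciferase normalized to β-galactosidase; mean of three independent experiments, fold-change vs negative control.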

[2] = target: T1, Heat shock factor protein 1 (Homo sapiens); experiment: Activation of HSF1 in human NCI-H460 cells assessed as upregulation of HSP25 protein levels at 10 to 30 uM after 12 hrs by Western blot analysis; format: cell-based
Summary of the method: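 NCI-H460 cells treated 12 h at 10 or 30 μM; HSF1, HSP27 and HSP70 detected by Western blot.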

[3] = target: T1, Heat shock factor protein 1 (Homo sapiens); experiment: Activation of HSF1 in human L132 cells assessed as increase in HSP70 mRNA expression at 3 uM after 12 hrs by RT-PCR analysis; format: cell-based
Summary of the method: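 L132 human lung fibroblasts treated 12 h at 3 μM; hsp27 and hsp70 mRNA measured by RT-PCR under the same conditions as immunoblotting. Celastrol 1 μM positive control.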

[4] = target: T1, Heat shock factor protein 1 (Homo sapiens); experiment: Activation of HSF1 in human L132 cells assessed as increase in HSP70 protein levels at 3 uM after 12 hrs by immunoblotting analysis; format: cell-based
Summary of the method: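 L132 cells treated at 3 μM for 12 h, or at various doses for 12 h, or at 3 μM over a time course. Lysates resolved by SDS-PAGE, blotted to nitrocellulose, milk-blocked, primary antibodies 18 h at 4 °C, ECL detection. HSP27, HSP70 and Ser326-phospho-HSF1 bands normalized to loading control; ≥3 independent experiments; celastrol 1 μM positive control.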

L132 [5] = experiment: Cytoprotective activity against cisplatin-induced PARP cleavage in human L-132 cells at 3 uM pretreated for 1 hr followed by cisplatin addition measured after 24 hrs by immunoblotting analysis; format: functional, cell-based
Summary of the method: (§2)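 Human embryonic lung L132 cells in RPMI with 10% FBS. 1 h pretreatment at 3 μM, then 0.5 μM paclitaxel or 20 μM cisplatin for 24 h, or 10 Gy 137Cs γ-rays (3.81 Gy/min) for 48 h. Cleaved PARP and caspase-3 immunoblotted (ECL); bands normalized to loading control, fold-change vs negative control, ≥3 independent experiments.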

L132 [6] = experiment: Cytoprotective activity against cisplatin-induced caspase3 cleavage in human L-132 cells at 3 uM pretreated for 1 hr followed by cisplatin addition measured after 24 hrs by immunoblotting analysis; format: functional, cell-based; summary of the method: as §2
L132 [7] = experiment: Cytoprotective activity against IR-induced PARP cleavage in human L-132 cells at 3 uM pretreated for 1 hr followed by 10 Gy irradiation measured after 48 hrs by immunoblotting analysis; format: functional, cell-based; summary of the method: as §2
[8] = target: T2, Heat shock factor protein 1 (Mus musculus) (UniProt P38532); experiment: Activation of HSF1 in MEF assessed as protection against paclitaxel-induced caspase3 cleavage at 3 uM pretreated for 1 hr followed by paclitaxel addition measured after 24 hrs by immunoblotting analysis; format: cell-based; summary of the method: as §1
T2 sequence (whole entry): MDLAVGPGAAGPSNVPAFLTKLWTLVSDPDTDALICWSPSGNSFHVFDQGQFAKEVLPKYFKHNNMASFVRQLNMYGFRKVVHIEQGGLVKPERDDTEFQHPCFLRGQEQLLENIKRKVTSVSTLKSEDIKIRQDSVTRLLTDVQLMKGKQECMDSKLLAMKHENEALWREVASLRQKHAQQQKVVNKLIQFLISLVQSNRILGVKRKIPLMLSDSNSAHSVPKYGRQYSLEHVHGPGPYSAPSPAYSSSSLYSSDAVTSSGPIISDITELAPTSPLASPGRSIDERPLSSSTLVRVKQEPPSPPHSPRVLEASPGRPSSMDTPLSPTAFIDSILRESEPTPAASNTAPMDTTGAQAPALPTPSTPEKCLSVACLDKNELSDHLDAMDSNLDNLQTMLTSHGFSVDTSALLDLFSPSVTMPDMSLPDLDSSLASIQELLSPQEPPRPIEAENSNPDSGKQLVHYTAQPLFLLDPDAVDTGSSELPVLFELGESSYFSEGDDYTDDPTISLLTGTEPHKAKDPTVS

Mus musculus = experiment: Protection against IR-induced reduction in circulating neutrophils in ICR mouse at 10 mg/kg, ip administered once before and three times after 4.5 Gy irradiation measured after 9 days; format: functional, organism-based
Summary of the method: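 Female ICR mice (5–6 weeks) given 4.5 Gy whole-body IR, dosed ip at 10 mg/kg once before and three times after IR; 5 per group, sacrificed day 9. BM cellularity from H&E (hematopoietic cells per 200×200 μm area); peripheral WBC, lymphocytes, neutrophils; Ki67 IHC counted in five fields per femur; relative spleen weight vs control. Means ± SD, Student's t test.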

L132 [9] = experiment: Cytoprotective activity against cisplatin-induced cell death in human L-132 cells at 3 uM pretreated for 1 hr followed by cisplatin addition measured after 24 hrs by FACS analysis; format: functional, cell-based
Summary of the method: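 L132 cells in RPMI with 10% FBS. 1 h pretreatment at 3 μM, then 0.5 μM paclitaxel or 20 μM cisplatin for 24 h, or 10 Gy γ-rays for 48 h. Cells trypsinized, washed, stained with propidium iodide and analysed by flow cytometry. Means ± SD of ≥3 independent experiments, fold-change vs negative control.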

| Compound | Activity (MEF) | Activity [1] | Activity [2] | Activity [3] | Activity [4] | Activity (L132 [5]) | Activity (L132 [6]) | Activity (L132 [7]) | Activity [8] | Activity (Mus musculus) | Activity (L132 [9]) |
| --- | --- | --- | --- | --- | --- | --- | --- | --- | --- | --- | --- |
| COc1cc(/C=C/CO)ccc1O [CONIFERYL ALCOHOL] | inactive | Active | Active | Active | Active | Active | Active | Active | Active | Active | Active |
| COc1cc(/C=C/C=O)ccc1O [CONIFERYL ALDEHYDE] | inactive | Active | Active | Active | Active | Active | Active | Active | Active | Active | Active |

From ChEMBL document CHEMBL4190282, “The Conjugated Double Bond of Coniferyl Aldehyde Is Essential for Heat Shock Factor 1 Mediated Cytotoprotection” (J Nat Prod, 2017)
